Experiments:
Type in all cases: functional
K562 = experiment: Growth inhibition of human K562 cells at 10 uM after 48 hrs by coulter counter analysis; settings: K562, 48 h, read-out: GI
Outline: (§1)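 Single-dose NCI 60-line panel screen of test compounds. Cells grown in RPMI 1640 with 10% FBS. Compounds dissolved in DMSO, then diluted in phosphate buffer saline (final DMSO below 1%). Wells run in duplicate at 6 × 10⁴ cells/ml. Controls held PBS and DMSO at matching dilutions. Incubation 48 h at 37 °C under humidified 5% CO2. Cells diluted tenfold in saline and counted by Coulter counter. Percent growth inhibition taken from mean-graph of treated-cell growth.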

RPMI-8226 = experiment: Growth inhibition of human RPMI8226 cells at 10 uM after 48 hrs by coulter counter analysis; settings: RPMI-8226, 48 h, read-out: GI; outline: as §1
HOP-62 = experiment: Growth inhibition of human HOP62 cells at 10 uM after 48 hrs by coulter counter analysis; settings: HOP-62, 48 h, read-out: GI; outline: as §1
NCI-H226 = experiment: Growth inhibition of human NCI-H226 cells at 10 uM after 48 hrs by coulter counter analysis; settings: NCI-H226, 48 h, read-out: GI; outline: as §1
NCI-H23 = experiment: Growth inhibition of human NCI-H23 cells at 10 uM after 48 hrs by coulter counter analysis; settings: NCI-H23, 48 h, read-out: GI; outline: as §1
NCI-H322M = experiment: Growth inhibition of human NCI-H322M cells at 10 uM after 48 hrs by coulter counter analysis; settings: read-out: GI; outline: as §1
HCC 2998 = experiment: Growth inhibition of human HCC2998 cells at 10 uM after 48 hrs by coulter counter analysis; settings: HCC 2998, 48 h, read-out: GI; outline: as §1
HCT-15 = experiment: Growth inhibition of human HCT15 cells at 10 uM after 48 hrs by coulter counter analysis; settings: HCT-15, 48 h, read-out: GI; outline: as §1
HT-29 = experiment: Growth inhibition of human HT-29 cells at 10 uM after 48 hrs by coulter counter analysis; settings: HT-29, 48 h, read-out: GI; outline: as §1
SW-620 = experiment: Growth inhibition of human SW620 cells at 10 uM after 48 hrs by coulter counter analysis; settings: SW-620, 48 h, read-out: GI
Outline: (§2)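 Single-dose screen in the NCI 60 cell line panel. Cells grown in RPMI 1640 with 10% FBS. Compounds dissolved in DMSO and diluted in phosphate buffered saline, final DMSO under 1%. Duplicate wells seeded from culture at 6 × 10⁴ cells/ml. Incubated 48 h at 37 °C, humidified, 5% CO2. Cells diluted tenfold in saline and Coulter-counted. Percent growth inhibition computed against PBS/DMSO controls.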

SF-268 = experiment: Growth inhibition of human SF268 cells at 10 uM after 48 hrs by coulter counter analysis; settings: SF-268, 48 h, read-out: GI; outline: as §1
SF-539 = experiment: Growth inhibition of human SF539 cells at 10 uM after 48 hrs by coulter counter analysis; settings: SF-539, 48 h, read-out: GI; outline: as §1
LOX IMVI = experiment: Growth inhibition of human LOXIMVI cells at 10 uM after 48 hrs by coulter counter analysis; settings: read-out: GI; outline: as §1
Malme-3M = experiment: Growth inhibition of human MALME-3M cells at 10 uM after 48 hrs by coulter counter analysis; settings: read-out: GI; outline: as §1
MDA-MB-435 = experiment: Growth inhibition of human MDA-MB-435 cells at 10 uM after 48 hrs by coulter counter analysis; settings: MDA-MB-435, 48 h, read-out: GI; outline: as §1
SK-MEL-28 = experiment: Growth inhibition of human SK-MEL-28 cells at 10 uM after 48 hrs by coulter counter analysis; settings: SK-MEL-28, 48 h, read-out: GI; outline: as §1
SK-MEL-5 = experiment: Growth inhibition of human SK-MEL-5 cells at 10 uM after 48 hrs by coulter counter analysis; settings: SK-MEL-5, 48 h, read-out: GI; outline: as §1
UACC-62 = experiment: Growth inhibition of human UACC62 cells at 10 uM after 48 hrs by coulter counter analysis; settings: UACC-62, 48 h, read-out: GI; outline: as §2
IGROV-1 = experiment: Growth inhibition of human IGROV1 cells at 10 uM after 48 hrs by coulter counter analysis; settings: IGROV-1, 48 h, read-out: GI; outline: as §1
OVCAR-4 = experiment: Growth inhibition of human OVCAR4 cells at 10 uM after 48 hrs by coulter counter analysis; settings: OVCAR-4, 48 h, read-out: GI; outline: as §1
OVCAR-5 = experiment: Growth inhibition of human OVCAR5 cells at 10 uM after 48 hrs by coulter counter analysis; settings: OVCAR-5, 48 h, read-out: GI; outline: as §1
OVCAR-8 = experiment: Growth inhibition of human OVCAR8 cells at 10 uM after 48 hrs by coulter counter analysis; settings: OVCAR-8, 48 h, read-out: GI; outline: as §1
786-0 = experiment: Growth inhibition of human 786-0 cells at 10 uM after 48 hrs by coulter counter analysis; settings: 786-0, 48 h, read-out: GI; outline: as §1
A498 = experiment: Growth inhibition of human A498 cells at 10 uM after 48 hrs by coulter counter analysis; settings: A498, 48 h, read-out: GI; outline: as §1
CAKI-1 = experiment: Growth inhibition of human Caki1 cells at 10 uM after 48 hrs by coulter counter analysis; settings: CAKI-1, 48 h, read-out: GI; outline: as §1
RXF 393 = experiment: Growth inhibition of human RXF393 cells at 10 uM after 48 hrs by coulter counter analysis; settings: RXF 393, 48 h, read-out: GI; outline: as §1
SN12C = experiment: Growth inhibition of human SN12C cells at 10 uM after 48 hrs by coulter counter analysis; settings: read-out: GI; outline: as §1
UO-31 = experiment: Growth inhibition of human UO31 cells at 10 uM after 48 hrs by coulter counter analysis; settings: UO-31, 48 h, read-out: GI; outline: as §2
PC-3 = experiment: Growth inhibition of human PC3 cells at 10 uM after 48 hrs by coulter counter analysis; settings: PC-3, 48 h, read-out: GI; outline: as §1
MDA-MB-231 = experiment: Growth inhibition of human MDA-MB-231 cells at 10 uM after 48 hrs by coulter counter analysis; settings: MDA-MB-231, 48 h, read-out: GI; outline: as §1
[1] = Growth inhibition of human Hs 578T cells at 10 uM after 48 hrs by coulter counter analysis; settings: read-out: GI; outline: as §1
BT-549 = experiment: Growth inhibition of human BT549 cells at 10 uM after 48 hrs by coulter counter analysis; settings: BT-549, 48 h, read-out: GI; outline: as §1
T47D = experiment: Growth inhibition of human T47D cells at 10 uM after 48 hrs by coulter counter analysis; settings: read-out: GI; outline: as §2
MDA-MB-468 = experiment: Growth inhibition of human MDA-MB-468 cells at 10 uM after 48 hrs by coulter counter analysis; settings: MDA-MB-468, 48 h, read-out: GI; outline: as §1
CCRF-CEM = experiment: Growth inhibition of human CCRF-CEM cells at 10 uM after 48 hrs by coulter counter analysis; settings: read-out: GI; outline: as §1

Compound: CCOC(=O)c1sc(NC(=O)C(C)N2CCN(C)CC2)nc1C (stereo not given)
- inhibition of growth at 10 µM (K562): < 10%
- inhibition of growth at 10 µM (RPMI-8226): < 10%
- inhibition of growth at 10 µM (HOP-62): < 10%
- inhibition of growth at 10 µM (NCI-H226): < 10%
- inhibition of growth at 10 µM (NCI-H23): < 10%
- inhibition of growth at 10 µM (NCI-H322M): < 10%
- inhibition of growth at 10 µM (HCC 2998): < 10%
- inhibition of growth at 10 µM (HCT-15): < 10%
- inhibition of growth at 10 µM (HT-29): < 10%
- inhibition of growth at 10 µM (SW-620): < 10%
- inhibition of growth at 10 µM (SF-268): < 10%
- inhibition of growth at 10 µM (SF-539): < 10%
- inhibition of growth at 10 µM (LOX IMVI): < 10%
- inhibition of growth at 10 µM (Malme-3M): < 10%
- inhibition of growth at 10 µM (MDA-MB-435): < 10%
- inhibition of growth at 10 µM (SK-MEL-28): < 10%
- inhibition of growth at 10 µM (SK-MEL-5): < 10%
- inhibition of growth at 10 µM (UACC-62): < 10%
- inhibition of growth at 10 µM (IGROV-1): < 10%
- inhibition of growth at 10 µM (OVCAR-4): < 10%
- inhibition of growth at 10 µM (OVCAR-5): < 10%
- inhibition of growth at 10 µM (OVCAR-8): < 10%
- inhibition of growth at 10 µM (786-0): < 10%
- inhibition of growth at 10 µM (A498): < 10%
- inhibition of growth at 10 µM (CAKI-1): < 10%
- inhibition of growth at 10 µM (RXF 393): < 10%
- inhibition of growth at 10 µM (SN12C): < 10%
- inhibition of growth at 10 µM (UO-31): 13.1%
- inhibition of growth at 10 µM (PC-3): < 10%
- inhibition of growth at 10 µM (MDA-MB-231): < 10%
- inhibition of growth at 10 µM [1]: < 10%
- inhibition of growth at 10 µM (BT-549): < 10%
- inhibition of growth at 10 µM (T47D): < 10%
- inhibition of growth at 10 µM (MDA-MB-468): < 10%
- inhibition of growth at 10 µM (CCRF-CEM): < 10%

Reference: ChEMBL document CHEMBL2040727, “Substituted thiazoles VI. Synthesis and antitumor activity of new 2-acetamido- and 2 or 3-propanamido-thiazole analogs” (2012)
